In brackets after ≈: the same amount, converted by molar mass. Activity calls are given as the source filed them. No cut-off for these calls is given here.
Columns and labels:
[1] = system: Mycobacterium tuberculosis; test: Antimycobacterial activity against Mycobacterium tuberculosis H37Rv at 6.25 ug/ml by broth microdilution assay; type: functional
How it was run: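 Single-concentration screen at 6.25 µg/mL against M. tuberculosis H37Rv (ATCC 27294), broth microdilution in BACTEC 12B medium. Read-out is % growth inhibition versus controls. At least 90% inhibition counted as active.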

[2] = Lipophilicity, log P of the compound; type: physicochemical; conditions: octanol/water
How it was run: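 log P calculated with ACD algorithm and database statistics; not measured experimentally.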

[3] = system: Mycobacterium tuberculosis; test: Antimycobacterial activity against Mycobacterium tuberculosis H37Rv by broth microdilution assay; type: functional
How it was run: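 M. tuberculosis H37Rv (ATCC 27294) grown in BACTEC 12B medium, broth microdilution. MIC taken as the lowest concentration giving a 90% reduction in fluorescence relative to controls. Rifampin served as reference drug.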

Mus musculus [4] = test: Neurotoxicity in mouse at 100 mg/kg after 4 hrs; type: toxicity, organism-based; parameters: dose 100 mg/kg; conditions: in vivo
How it was run: (§1)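 Mice dosed intraperitoneally at 30, 100 and 300 mg/kg; 1a and 1b given as hydrochloride salts. Observed 0.5 and 4 h after dosing. Value is number of animals showing neurological deficit over number dosed. Deaths also recorded.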

Mus musculus [5] = test: Neurotoxicity in mouse at 300 mg/kg after 4 hrs; type: toxicity, organism-based; parameters: dose 300 mg/kg; conditions: in vivo; how it was run: as §1
Mus musculus [6] = test: Neurotoxicity in mouse at 300 mg/kg after 0.5 hrs; type: toxicity, organism-based; parameters: dose 300 mg/kg; conditions: in vivo; how it was run: as §1
Mus musculus [7] = test: Neurotoxicity in mouse at 100 mg/kg after 0.5 hrs; type: toxicity, organism-based; parameters: dose 100 mg/kg; conditions: in vivo; how it was run: as §1
Liver [8] = test: Stimulation of respiration in rat liver mitochondria assessed as effect on swelling at 100 uM; type: functional
How it was run: (§2)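 Rat liver mitochondria isolated by differential centrifugation (respiratory control ratio 5–7). Swelling of fresh mitochondria followed at 30 °C in 125 mM sucrose, 65 mM KCl, 10 mM Hepes, 5 mM potassium phosphate, 1 mM MgCl2, pH 7.2, with 5 mM succinate. Compounds tested at 5, 10 and 100 μM; DMSO solvent control.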

Liver [9] = test: Stimulation of respiration in rat liver mitochondria assessed as effect on swelling at 10 uM; type: functional; how it was run: as §2
Rattus norvegicus = test: Neurotoxicity in rat at 30 mg/kg, po after 0.25 hrs; type: toxicity, organism-based; parameters: dose 30 mg/kg, route oral; conditions: in vivo
How it was run: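 Rats dosed orally at 30 or 50 mg/kg and examined for neurotoxicity 0.25, 0.5, 1, 2 and 4 h after dosing. Four animals per group, with three rats at one 0.5 h time point.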

Liver [10] = test: Stimulation of respiration in rat liver mitochondria assessed as effect on swelling at 5 uM; type: functional; how it was run: as §2
[11] = system: Mycobacterium tuberculosis; test: Antimycobacterial activity against Mycobacterium tuberculosis H37Rv at 12.5 ug/ml by broth microdilution assay; type: functional
How it was run: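 Primary screen against M. tuberculosis H37Rv (ATCC 27294) at a single concentration of 12.5 µg/mL in BACTEC 12B medium by broth microdilution. Growth inhibition expressed as % relative to controls. Hydrochloride salt used where applicable.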

Structure (SMILES) | inhibition at 6.25 µg/mL [1] | logP ([2]; read-out: logP) | MIC [3] | logP [2] | Activity (Mus musculus [4]) | Activity (Mus musculus [5]) | Activity (Mus musculus [6]) | Activity (Mus musculus [7]) | Activity (Liver [8]) | Activity (Liver [9]) | Activity (Rattus norvegicus) | Activity (Liver [10]) | inhibition at 12.5 µg/mL [11]
O=C1/C(=C/c2ccccc2)CN(C(=O)c2ccccc2)C/C1=C\c1ccccc1 | 0% | 5.5 |  |  |  |  |  |  |  |  |  |  | 
Cl.O=C1/C(=C/c2ccccc2)CN(C(=O)c2ccc(OCCN3CCCCC3)cc2)C/C1=C\c1ccccc1 | 100% |  | 6.25 µg/mL | 7.1 |  |  |  |  |  |  |  |  | 
CCN(CC)CCOc1ccc(C(=O)N2C/C(=C\c3ccc(C)cc3)C(=O)/C(=C/c3ccc(C)cc3)C2)cc1.Cl | 100% |  | 3.13 µg/mL | 7.9 | Non-toxic | Non-toxic | Non-toxic | Non-toxic |  |  |  |  | 
Cc1ccc(/C=C2\CN(C(=O)c3ccc(OCCN(C)C)cc3)C/C(=C\c3ccc(C)cc3)C2=O)cc1.Cl | 100% |  | 3.13 µg/mL | 6.8 | Non-toxic | Non-toxic | Non-toxic |  |  |  |  |  | 
Cl.O=C1/C(=C/c2ccc([N+](=O)[O-])cc2)CN(C(=O)c2ccc(OCCN3CCOCC3)cc2)C/C1=C\c1ccc([N+](=O)[O-])cc1 | 100% | 5 | 6.25 µg/mL |  | Non-toxic | Non-toxic |  | Non-toxic |  |  |  |  | 
Cl.O=C1/C(=C/c2ccccc2)CN(C(=O)c2ccc(OCCN3CCOCC3)cc2)C/C1=C\c1ccccc1 | 100% | 5.4 | 6.25 µg/mL |  | Non-toxic | Non-toxic |  | Non-toxic |  |  |  |  | 
CN(C)CCOc1ccc(C(=O)N2C/C(=C\c3ccccc3)C(=O)/C(=C/c3ccccc3)C2)cc1.Cl | 98% |  | 1.56 µg/mL | 5.9 | Non-toxic | Non-toxic | Non-toxic | Non-toxic | inactive | inactive | Non-toxic | inactive | 
Cc1ccc(/C=C2\CN(C(=O)c3ccc(OCCN4CCCCC4)cc3)C/C(=C\c3ccc(C)cc3)C2=O)cc1.Cl | 100% |  | 3.13 µg/mL | 8 | Non-toxic | Non-toxic | Non-toxic |  |  |  |  |  | 
CCN(CC)CCOc1ccc(C(=O)O)cc1.Cl | 12% | 2.9 |  |  | Non-toxic | Non-toxic | Non-toxic | Non-toxic |  |  |  |  | 
Cl.O=C1/C(=C/c2ccc(Cl)cc2)CN(C(=O)c2ccc(OCCN3CCCCC3)cc2)C/C1=C\c1ccc(Cl)cc1 | 86% |  |  | 8.1 |  |  |  |  |  |  |  |  | 
CN(C)CCOc1ccc(C(=O)N2C/C(=C\c3ccc(Cl)cc3)C(=O)/C(=C/c3ccc(Cl)cc3)C2)cc1.Cl | 100% |  | 1.56 µg/mL | 7 | Non-toxic | Non-toxic | Non-toxic | Non-toxic |  |  |  |  | 
O=C1/C(=C/c2ccc([N+](=O)[O-])cc2)CNC/C1=C\c1ccc([N+](=O)[O-])cc1 |  |  | 0.2 µg/mL (≈ 0.547 µM) | 5.3 | Non-toxic | Non-toxic | Non-toxic | Non-toxic | inactive | inactive |  | inactive | 100%
COc1ccc(C(=O)N2C/C(=C\c3ccc(Cl)cc3)C(=O)/C(=C/c3ccc(Cl)cc3)C2)cc1 | 47% | 6 |  |  | Non-toxic | Non-toxic | Non-toxic |  |  |  |  |  | 
Cl.O=C1/C(=C/c2ccccc2)CNC/C1=C\c1ccccc1 |  |  | 3.13 µg/mL | 5.7 | Non-toxic | Non-toxic | Non-toxic | Non-toxic |  |  |  |  | 99%
CCN(CC)CCOc1ccc(C(=O)N2C/C(=C\c3ccc(Cl)cc3)C(=O)/C(=C/c3ccc(Cl)cc3)C2)cc1.Cl | 37% |  |  | 8 | Non-toxic | Non-toxic | Non-toxic | Non-toxic |  |  |  |  | 
Cl.O=C1/C(=C/c2ccc(Cl)cc2)CNC/C1=C\c1ccc(Cl)cc1 |  |  | 6.25 µg/mL | 6.8 | Non-toxic | Non-toxic | Non-toxic | Non-toxic |  |  |  |  | 99%
Cl.O=C1/C(=C/c2ccc([N+](=O)[O-])cc2)CN(C(=O)c2ccc(OCCN3CCCCC3)cc2)C/C1=C\c1ccc([N+](=O)[O-])cc1 | 100% |  | 3.13 µg/mL | 6.6 | Non-toxic |  |  |  |  |  |  |  | 
CCN(CC)CCOc1ccc(C(=O)N2C/C(=C\c3ccc([N+](=O)[O-])cc3)C(=O)/C(=C/c3ccc([N+](=O)[O-])cc3)C2)cc1.Cl | 34% |  |  | 6.5 |  |  |  |  |  |  |  |  | 
Cc1ccc(/C=C2\CNC/C(=C\c3ccc(C)cc3)C2=O)cc1 | 0% |  |  | 6.6 | Non-toxic | Non-toxic | Non-toxic | Non-toxic |  |  |  |  | 
Cc1ccc(/C=C2\CN(C(=O)c3ccc(OCCN4CCOCC4)cc3)C/C(=C\c3ccc(C)cc3)C2=O)cc1.Cl | 100% | 6.3 | 0.78 µg/mL |  | Non-toxic | Non-toxic | Non-toxic | Non-toxic |  |  |  |  | 
CC[N+](C)(CC)CCOc1ccc(C(=O)N2C/C(=C\c3ccc(Cl)cc3)C(=O)/C(=C/c3ccc(Cl)cc3)C2)cc1.[I-] | 23% | 3.2 |  |  | Non-toxic | Non-toxic | Non-toxic | Non-toxic |  |  |  |  | 
CO[C@H]1/C=C/O[C@@]2(C)Oc3c(C)c(O)c4c(O)c(c(/C=N/N5CCN(C)CC5)c(O)c4c3C2=O)NC(=O)/C(C)=C\C=C\[C@H](C)[C@H](O)[C@@H](C)[C@@H](O)[C@@H](C)[C@H](OC(C)=O)[C@@H]1C [RIFAMPIN] |  |  | 0.07 µg/mL (≈ 0.0851 µM) |  |  |  |  |  |  |  |  |  | 
CC[N+](C)(CC)CCOc1ccc(C(=O)N2C/C(=C\c3ccccc3)C(=O)/C(=C/c3ccccc3)C2)cc1.[I-] | 0% | 2.2 |  |  | Toxic | Toxic | Toxic | Toxic |  |  |  |  | 
CC[N+](C)(CC)CCOc1ccc(C(=O)N2C/C(=C\c3ccc(C)cc3)C(=O)/C(=C/c3ccc(C)cc3)C2)cc1.[I-] | 81% | 3.1 |  |  | Non-toxic | Toxic |  | Non-toxic |  |  |  |  | 

From ChEMBL document CHEMBL1157157, “N-Aroyl-3,5-bis(benzylidene)-4-piperidones: a novel class of antimycobacterial agents” (Bioorg Med Chem, 2008)
